Test system: not listed separately
Assay: Inhibition of C-terminal 6xHis-tagged Hepatitis C virus genotype 1b BK NS5B Cdelta21 RNA dependent RNA polymerase L47Q/F101Y/[…] mutant after 30 mins in presence of [alpha-33P]
Set-up: species or system Hepatitis C virus (isolate BK)
Conditions: not given

Compound | IC50
CNC(=O)c1c(-c2ccc(F)cc2)oc2cc(N(CCC3COB(O)C3)S(C)(=O)=O)c(C3CC3)cc12 (racemic) | 50 nM
CNC(=O)c1c(-c2ccc(F)cc2)oc2cc(N(Cc3cc(F)c4c(c3)COB4O)S(C)(=O)=O)c(C3CC3)cc12 | 32 nM
CNC(=O)c1c(-c2ccc(F)cc2)oc2cc(N(Cc3ccc4c(c3)COB4O)S(C)(=O)=O)c(C3CC3)cc12 | 40 nM
CNC(=O)c1c(-c2ccc(F)cc2)oc2cc(N(Cc3ccc(C(=O)O)cc3)S(C)(=O)=O)c(C3CC3)cc12 | 25 nM
CCOP(=O)(OCC)c1ccc(CN(c2cc3oc(-c4ccc(F)cc4)c(C(=O)NC)c3cc2C2CC2)S(C)(=O)=O)cc1 | 100 nM
CNC(=O)c1c(-c2ccc(F)cc2)oc2cc(N(CCOCB(O)O)S(C)(=O)=O)c(C3CC3)cc12 | 40 nM

Test system: Hepatitis C virus
Assay: Antiviral activity against wild type Hepatitis C virus genotype 1b harboring S365T mutant infected in human HuH7 cells assessed as inhibition of viral replication after 72 hrs by Bright-glo luciferase reporter gene assay
Format: functional, organism-based, Hepacivirus hominis
Conditions: Huh-7, 72 h

Compound | EC50
CNC(=O)c1c(-c2ccc(F)cc2)oc2cc(N(Cc3cc(F)c4c(c3)COB4O)S(C)(=O)=O)c(C3CC3)cc12 | 84 nM

Test system: Hepatitis C virus
Assay: Antiviral activity against wild type Hepatitis C virus genotype 1a infected in human HuH7 cells assessed as inhibition of viral replication after 48 hrs by luciferase reporter gene assay
Format: functional, organism-based, Hepacivirus hominis
Conditions: subtype 1a, Huh-7, 48 h
Summary of the method: (§1)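 Replicon-based readout (stable and transient replicon formats) in place of virus infection, with compound present for 2 days before EC50 determination.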

Compound | EC50
CNC(=O)c1c(-c2ccc(F)cc2)oc2cc(N(CCC3COB(O)C3)S(C)(=O)=O)c(C3CC3)cc12 (racemic) | 6.1 nM
CNC(=O)c1c(-c2ccc(F)cc2)oc2cc(N(Cc3cc(F)c4c(c3)COB4O)S(C)(=O)=O)c(C3CC3)cc12 | 5.8 nM
CNC(=O)c1c(-c2ccc(F)cc2)oc2cc(N(Cc3ccc4c(c3)COB4O)S(C)(=O)=O)c(C3CC3)cc12 | 9.5 nM
CNC(=O)c1c(-c2ccc(F)cc2)oc2cc(N(Cc3ccc(C(=O)O)cc3)S(C)(=O)=O)c(C3CC3)cc12 | 290 nM
CCOP(=O)(OCC)c1ccc(CN(c2cc3oc(-c4ccc(F)cc4)c(C(=O)NC)c3cc2C2CC2)S(C)(=O)=O)cc1 | 36 nM
CNC(=O)c1c(-c2ccc(F)cc2)oc2cc(N(CCOCB(O)O)S(C)(=O)=O)c(C3CC3)cc12 | 6.7 nM

Test system: Huh-7
Assay: Cytotoxicity in human HuH7 cells assessed as cell viability after 72 hrs by CellTitre-glo luminescence assay
Format: cell-based
Conditions: huh-7, 72 h

Compound | Activity
CNC(=O)c1c(-c2ccc(F)cc2)oc2cc(N(CCC3COB(O)C3)S(C)(=O)=O)c(C3CC3)cc12 (racemic) | Non-toxic

Test system: Hepatitis C virus
Assay: Antiviral activity against wild type Hepatitis C virus genotype 1b harboring C316N mutant infected in human HuH7 cells assessed as inhibition of viral replication after 48 hrs by luciferase reporter gene assay
Format: functional, organism-based, Hepacivirus hominis
Conditions: Huh-7, 48 h

Compound | EC50
CNC(=O)c1c(-c2ccc(F)cc2)oc2cc(N(CCC3COB(O)C3)S(C)(=O)=O)c(C3CC3)cc12 (racemic) | 5.6 nM
CNC(=O)c1c(-c2ccc(F)cc2)oc2cc(N(Cc3cc(F)c4c(c3)COB4O)S(C)(=O)=O)c(C3CC3)cc12 | 12 nM
CNC(=O)c1c(-c2ccc(F)cc2)oc2cc(N(Cc3ccc4c(c3)COB4O)S(C)(=O)=O)c(C3CC3)cc12 | 16 nM
CNC(=O)c1c(-c2ccc(F)cc2)oc2cc(N(Cc3ccc(C(=O)O)cc3)S(C)(=O)=O)c(C3CC3)cc12 | 3200 nM
CCOP(=O)(OCC)c1ccc(CN(c2cc3oc(-c4ccc(F)cc4)c(C(=O)NC)c3cc2C2CC2)S(C)(=O)=O)cc1 | 480 nM
CNC(=O)c1c(-c2ccc(F)cc2)oc2cc(N(CCOCB(O)O)S(C)(=O)=O)c(C3CC3)cc12 | 3.9 nM

Test system: not listed separately
Assay: Stability of the compound
Format: physicochemical
Conditions: not given

Compound | Stability
CNC(=O)c1c(-c2ccc(F)cc2)oc2cc(N(CCC3COB(O)C3)S(C)(=O)=O)c(C3CC3)cc12 (racemic) | Stable

Test system: Hepatitis C virus
Assay: Antiviral activity against wild type Hepatitis C virus genotype 1b harboring C316Y mutant infected in human HuH7 cells assessed as inhibition of viral replication after 72 hrs by Bright-glo luciferase reporter gene assay
Format: functional, organism-based, Hepacivirus hominis
Conditions: Huh-7, 72 h

Compound | EC50
CNC(=O)c1c(-c2ccc(F)cc2)oc2cc(N(Cc3cc(F)c4c(c3)COB4O)S(C)(=O)=O)c(C3CC3)cc12 | 16 nM

Test system: Hepatitis C virus
Assay: Antiviral activity against wild type Hepatitis C virus genotype 1a harboring C316Y mutant infected in human HuH7 cells assessed as inhibition of viral replication after 48 hrs by luciferase reporter gene assay
Format: functional, organism-based, Hepacivirus hominis
Conditions: subtype 1a, Huh-7, 48 h

Compound | EC50
CNC(=O)c1c(-c2ccc(F)cc2)oc2cc(N(Cc3cc(F)c4c(c3)COB4O)S(C)(=O)=O)c(C3CC3)cc12 | 190 nM

Test system: Hepatitis C virus
Assay: Antiviral activity against wild type Hepatitis C virus genotype 1b harboring C316F mutant infected in human HuH7 cells assessed as inhibition of viral replication after 72 hrs by Bright-glo luciferase reporter gene assay
Format: functional, organism-based, Hepacivirus hominis
Conditions: Huh-7, 72 h

Compound | EC50
CNC(=O)c1c(-c2ccc(F)cc2)oc2cc(N(Cc3cc(F)c4c(c3)COB4O)S(C)(=O)=O)c(C3CC3)cc12 | 110 nM

Test system: Hepatitis C virus
Assay: Antiviral activity against wild type Hepatitis C virus genotype 1b infected in human HuH7 cells assessed as inhibition of viral replication after 48 hrs by luciferase reporter gene assay
Format: functional, organism-based, Hepacivirus hominis
Conditions: Huh-7, 48 h
Summary of the method: as §1

Compound | EC50
CNC(=O)c1c(-c2ccc(F)cc2)oc2cc(N(CCC3COB(O)C3)S(C)(=O)=O)c(C3CC3)cc12 (racemic) | 3.1 nM
CNC(=O)c1c(-c2ccc(F)cc2)oc2cc(N(Cc3cc(F)c4c(c3)COB4O)S(C)(=O)=O)c(C3CC3)cc12 | 3.2 nM
CNC(=O)c1c(-c2ccc(F)cc2)oc2cc(N(Cc3ccc4c(c3)COB4O)S(C)(=O)=O)c(C3CC3)cc12 | 2.7 nM
CNC(=O)c1c(-c2ccc(F)cc2)oc2cc(N(Cc3ccc(C(=O)O)cc3)S(C)(=O)=O)c(C3CC3)cc12 | 150 nM
CCOP(=O)(OCC)c1ccc(CN(c2cc3oc(-c4ccc(F)cc4)c(C(=O)NC)c3cc2C2CC2)S(C)(=O)=O)cc1 | 20 nM
CNC(=O)c1c(-c2ccc(F)cc2)oc2cc(N(CCOCB(O)O)S(C)(=O)=O)c(C3CC3)cc12 | 3.2 nM

Test system: not listed separately
Assay: Clearance in Sprague-Dawley rat at 1 mg/kg, iv and 5 mg/kg, po
Format: ADME, organism-based
Conditions: in vivo

Compound | clearance
CNC(=O)c1c(-c2ccc(F)cc2)oc2cc(N(CCOCB(O)O)S(C)(=O)=O)c(C3CC3)cc12 | 25 mL/min/kg
